# LMPTP inh: LMPTP (human) inhibition | P24666 | recombinant LMPTP-A, OMFP fluorogenic substrate, fluorescence intensity | 360,000 compounds, 0.22% hits | inhibition, % at 20 µM;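 active = compounds that cut the enzyme signal by at least half of the control window in the single-dose screen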;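 also: plate controls were DMSO wells with enzyme plus substrate for no effect and substrate without enzyme for full effect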
# Target sequence (P24666 whole entry, looked up): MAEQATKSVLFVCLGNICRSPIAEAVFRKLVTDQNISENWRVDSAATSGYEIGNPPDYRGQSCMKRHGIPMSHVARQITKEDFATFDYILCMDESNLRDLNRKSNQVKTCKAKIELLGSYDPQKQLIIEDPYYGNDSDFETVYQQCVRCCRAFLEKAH
#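 Assay system: LMPTP-A phosphatase enzyme | Input: 0.625 nM enzyme | Also added: Fluorogenic phosphatase substrate OMFP at 400 µM final | Compound dosing: One test concentration per compound, 20 µM, with 3% DMSO overall | Schedule: 50 min enzyme reaction at room temperature, protected from light | Signal: Fluorescence intensity | Benchmarks: no-enzyme and uninhibited controls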
# SUMO1 PPI mod: alters human SUMO1 binding to SIM partners. P63165. SUMO1 binding to a labelled peptide, TR-FRET, 1 h. inhibition, % at 20 µM. 360,000 compounds, 0.33% hits. AID 602429; in the data active = inhibition above about 37%
# Rpn11 inh: blocks the human proteasome subunit Rpn11. O00487. human 26S proteasome, Ub4-pepOG fluorescence polarization; 20S core pre-blocked with epoxomicin. inhibition, % at 20 µM. 360,000 compounds, 0.59% hits. AID 588493;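 active = inhibition at 20 µM, scaled to each plate's controls, above about 33%, limit read from the data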
# Target sequence (O00487 whole entry, looked up): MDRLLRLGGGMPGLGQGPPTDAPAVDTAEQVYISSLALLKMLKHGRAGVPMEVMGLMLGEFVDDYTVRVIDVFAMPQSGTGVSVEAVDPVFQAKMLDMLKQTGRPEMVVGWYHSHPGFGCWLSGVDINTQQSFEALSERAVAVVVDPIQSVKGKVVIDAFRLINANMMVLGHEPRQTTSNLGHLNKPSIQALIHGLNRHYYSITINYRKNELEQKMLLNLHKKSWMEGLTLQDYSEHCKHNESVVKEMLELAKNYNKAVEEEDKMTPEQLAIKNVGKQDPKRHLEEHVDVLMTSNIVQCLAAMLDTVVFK
# DNMT1 block: inhibitors of human DNMT1. P26358. DNMT1 molecular beacon, Hinp1I cleavage, fluorescence. inhibition (reported as % activation of signal), % at 10 µM. 360,000 compounds, 0.83% hits. AID 588458; in the data active = inhibition above about 50%
# STEP inh: blocks human striatal-enriched tyrosine phosphatase; AID 588621; P54829; recombinant STEP, OMFP fluorogenic substrate, fluorescence; inhibition, % at 20 µM; 360,000 compounds, 0.25% hits;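 active = inhibition at 20 µM, scaled per plate between control wells, above about 37%, limit read from the data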;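 also: 0% = DMSO with enzyme and substrate and 100% = substrate only without enzyme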
#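 material = STEP tyrosine phosphatase | reagent = fluorogenic phosphatase substrate OMFP at 25 µM final | doses = single compound dose of 20 µM, 1% DMSO final | schedule = 20 min reaction, room temperature, in the dark | measured by = fluorescence, 480/540 nm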
# Scp1 inh: Scp-1 (human) phosphatase inhibition | Q9GZU7 | Recombinant Scp1, phosphopeptide, malachite green phosphate absorbance | inhibition, % at 20 µM | 340,000 compounds, 0.88% hits;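 active = inhibition above about 50% at 20 µM, limit read from the data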;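 also: plate controls were DMSO wells with enzyme for no effect and wells lacking enzyme for full effect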
#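 System: SCP-1 catalytic domain; Reagent: Phospho 17-mer peptide substrate; Doses: one concentration, 20 µM, with 1.0% DMSO; Incubation: 45 min room-temperature reaction, 5 min colour, 30 min stabiliser; Signal: Phosphate-binding colour reagent, absorbance read at 630 nm.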
# DNMT1 interf DR: beacon fluorescence artifact, dose response counter-screen; AID 602382; molecular beacon fluorescence, spectral interference counter-screen; IC50, µM; 200 tested, under 10 active; shares compounds with DNMT1 block; call rule not given here
# DNMT1 inh conf: DNMT1 inhibition confirmation, single concentration; shares compounds with DNMT1 block; DNMT1 molecular beacon HinP1I cleavage, fluorescence; inhibition, % at 10 µM; 2,300 compounds, 8% hits; AID 602385;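 active = average inhibition of at least 30% in the single-concentration confirmation test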
# Beacon interf: counter-screen for DNMT1 inhibitors: spectral interference; shares compounds with DNMT1 block; DNMT1 molecular beacon spectral interference counterscreen, fluorescence 485/520; activation (fluorescence interference), % at 10 µM; 2,300 compounds, 1% hits; AID 602387;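 active = activation of at least 30% at 10 µM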;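 also: DNMT1 catalytic domain with a HinP1I cleavage step and a FAM/dabcyl DNA beacon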
# The depositor's hits bear a star; . = not tested or not shown. A selection: hits, their analogues and other compounds. The true share with any hit is near 2.3%.
SMILES,LMPTP inh,SUMO1 PPI mod,Rpn11 inh,DNMT1 block,STEP inh,Scp1 inh,DNMT1 inh conf,Beacon interf,others
COC(=O)[C@]1(C)N[C@H](CN(C)C(C)=O)[C@@H]2C(=O)N(C)C(=O)[C@@H]21,-3,-2,0,1,-1,-4,.,.,
COc1ccc2c3c(cccc13)N(C)N=C2C,41,10,-94,93*,2,-2,-4,-7,
COc1cccc(/C=C2\SC(=O)N(CC(=O)NC3C=CS(=O)(=O)C3)C2=O)c1 (centres undefined),-1,-31,-14,8,1,-7,.,.,
Cc1cc(C(=O)NCc2ccc(Cl)cc2)n(-c2ccccc2)n1,1,-3,-6,0,0,9,.,.,
O=C1CSC(c2ccc([N+](=O)[O-])cc2)N1Cc1ccccc1 (centres undefined),1,-32,-1,2,1,-5,.,.,
O=C(/C=C/c1ccco1)N1CCC(Cc2ccccc2)CC1,4,1,23,87*,1,17,7,-2,
O=C(/C=C/c1ccccc1)OCC(=O)N1CCCC1,0,-10,-3,5,-1,-9,.,.,
C=CC[C@@H](CC(=O)N[C@@H](CO)Cc1ccccc1)C(=O)NC[C@@H](OC(=O)[C@@H](CC=C)CC(=O)OC(C)(C)C)c1ccccc1,1,4,-6,57*,-2,6,7,5,
CC(Sc1ccc(S(=O)(=O)N2CCN(C)CC2)cn1)C(=O)Nc1cccc(Cl)c1Cl (centres undefined),-1,1,5,-8,-2,-2,.,.,
COc1cc(NCCC(=O)c2cccs2)c(OC)cc1Cl,-1,0,-2,-3,2,2,.,.,
Cc1cccc(/C=C/C(=O)c2cc(Br)ccc(=O)c2O)c1,32,13,14,93*,10,-3,10,4,
CNc1ccc(Br)cc(C(=O)/C=C/c2cccc(Cl)c2Cl)c1=O,27,16,36,46,1,-6,.,.,
COC(=O)C1=C(O)/C(=C\c2ccc(CNC(=O)C(=O)Nc3ccc(C)cc3)o2)N=C1C,16,20,1,96*,5,-7,4,4,
COc1ccccc1NC(=O)Nc1ccccc1N1CCOCC1,-1,-2,6,0,-2,-20,.,.,
C[C@H](CO)N1C[C@H](C)[C@@H](CN(C)S(C)(=O)=O)Oc2ccc(NC(=O)NC3CCCCC3)cc2C1=O,0,-1,-5,-1,0,-4,.,.,
CCCCNc1ccc(C(CC(N)=O)NC(=O)Cc2ccc(Br)cc2)cc1[N+](=O)[O-] (centres undefined),0,-10,35,21,0,-1,.,.,
CSc1nnc2c3cc(C)ccc3n(Cc3ccccc3)c2n1,22,-7,11,77*,10,11,-3,-6,
COc1ccccc1C1C2=C(CC(C)(C)CC2=O)N(CC(=O)O)C2=C1C(=O)CC(C)(C)C2,-1,-8,-11,52*,0,-8,7,9,
Cc1ccc(OCC(=O)Nc2ccc(N3CCCC3)cc2)cc1C,6,3,6,67*,4,9,0,-6,
COC(=O)c1ccccc1NC(=O)c1cnn2cccnc12,0,0,-2,9,1,-6,.,.,
C=C(C)[C@@H]1CC[C@]2(C(=O)O)CC[C@]3(C)[C@H](CC[C@@H]4[C@@]5(C)CC[C@H](O)C(C)(C)[C@@H]5CC[C@]43C)[C@@H]12,-3,22,4,53*,0,-9,2,-14,
CCn1nc2cc(C(=O)NCCc3cccs3)ccc2c1OC,-1,-2,-3,6,0,-5,.,.,
O=C1C(=Cc2ccco2)CCCC1=Cc1ccco1,11,11,.,100*,7,66*,0,0,
